# From PubChem BioAssay
# LYPLA2 inh: blocks human lysophospholipase 2, a PME1 counter-screen | O95372 | 0.38% of 320,000 active | inhibition, % at 5.9 µM | recombinant LYPLA2, FP-Rh probe fluorescence polarization;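 active means inhibition above the screen-wide mean plus 3 SD, limit set per campaign, cut at about 26% in these data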
# LYPLA1 counter: LYPLA1 (human) inhibition in PME1 counter-screen. O75608. recombinant LYPLA1, FP-Rh probe fluorescence polarization. inhibition, % at 5.9 µM. 0.16% of 320,000 active;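 active means inhibition above the mean of all tested compounds plus 3 SD, set per campaign, cut at about 14% in these data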;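 further: inhibitors block serine hydrolase probe labeling of LYPLA1 so polarization falls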
# PAD4 FP inh: PAD4 (human) enzyme inhibition. AID 485272. recombinant PAD4, RCA probe fluorescence polarization. Q9UM07. inhibition, % at 6.36 µM. 0.41% of 330,000 active;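 active means percent inhibition above a cutoff equal to the mean of all tested compounds plus 3 SD, cut at about 15% in these data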
# PME-1 primary: blocks human protein phosphatase methylesterase 1. Q9Y570. recombinant PME-1, FP-Rh probe fluorescence polarization. inhibition, % at 5.9 µM. 0.53% of 320,000 active. AID 2130;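 active means inhibition above the campaign mean of all compounds plus 3 SD, cut at about 26% in these data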;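 further: competitive labeling of PME-1 active site by serine hydrolase directed probe; inhibitors block probe labeling so polarization falls and inhibition rises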
# Target sequence (Q9Y570 whole entry, looked up): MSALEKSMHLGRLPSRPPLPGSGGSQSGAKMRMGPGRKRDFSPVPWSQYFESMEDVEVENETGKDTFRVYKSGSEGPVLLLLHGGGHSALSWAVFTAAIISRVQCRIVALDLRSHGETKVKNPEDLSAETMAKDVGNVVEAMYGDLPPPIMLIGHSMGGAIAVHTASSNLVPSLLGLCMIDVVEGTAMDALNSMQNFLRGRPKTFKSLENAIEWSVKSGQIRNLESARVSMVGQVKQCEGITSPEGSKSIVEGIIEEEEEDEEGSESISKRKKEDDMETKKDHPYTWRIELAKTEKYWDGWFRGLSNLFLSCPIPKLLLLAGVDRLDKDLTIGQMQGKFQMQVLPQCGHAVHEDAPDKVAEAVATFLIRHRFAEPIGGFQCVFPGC
# Fam108B counter: counter-screen for RBBP9 inhibitors: inhibitors of mouse Fam108B. recombinant Fam108B, FP-Rh probe fluorescence polarization. inhibition, % at 9.51 µM. 0.33% of 300,000 active. AID 1947;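 active means inhibition above the screen mean inhibition plus 3 SD, computed separately per campaign, cut at about 18% in these data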;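 further: inhibitors lower polarization as less probe binds the enzyme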
# RBBP9 inh: inhibitors of human serine hydrolase RBBP9; O75884; recombinant RBBP9, FP-Rh probe fluorescence polarization; inhibition, % at 7.94 µM; 0.2% of 220,000 active;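 active means inhibition above the campaign mean of all tested compounds plus 3 SD, cut at about 14% in these data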
# Target sequence (O75884 whole entry, looked up): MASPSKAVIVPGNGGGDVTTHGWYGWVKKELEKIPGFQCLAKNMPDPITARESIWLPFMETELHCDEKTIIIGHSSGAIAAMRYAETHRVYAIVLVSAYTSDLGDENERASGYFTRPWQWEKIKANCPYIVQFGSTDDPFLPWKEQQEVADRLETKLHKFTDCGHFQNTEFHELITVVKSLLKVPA
#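 System: RBBP9 protein / Buffer or medium: Tris/NaCl buffer pH 8.0 with 0.1% Pluronic / Probe or stimulus: Serine-hydrolase probe FP-Rh, 375 nM pre-mixing / Dosing: 7.94 µM single dose, 0.794% DMSO / Times: enzyme-compound preincubation 30 min, then probe labeling 45 min, 25 °C / Technique: fluorescence polarization (mP), excitation 525 nm, emission 598 nm / Replication: singlicate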
# LYPLA1 conf: LYPLA1 (human) inhibition, confirmation counter-screen; recombinant LYPLA1, FP-Rh probe fluorescence polarization; AID 2233; inhibition, % at 5.9 µM; shares compounds with LYPLA1 counter; 69% of 480 active;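 active means mean inhibition across replicates above the hit cutoff set in the primary screen, cut at about 15% in these data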;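 further: loss of FP-Rh probe labeling of LYPLA1 seen as lower polarization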
# LYPLA2 confirm: counter-screen for PME1 inhibitors: confirmation of human LYPLA2 inhibitors; inhibition, % at 5.9 µM; recombinant LYPLA2, FP-Rh probe fluorescence polarization; shares compounds with LYPLA2 inh; AID 2232; 72% of 1,100 active;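 active means mean inhibition across replicates above the hit cutoff set in the primary screen, cut at about 26% in these data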;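 further: blocked labeling of the enzyme by serine hydrolase FP-Rh probe lowers polarization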
# Numbers stand for hits; i = inactive; nt = no result shown. Hits are enriched below; roughly 1.3% of the tested compounds scored in any of these assays.
SMILES,LYPLA2 inh,LYPLA1 counter,PAD4 FP inh,PME-1 primary,Fam108B counter,RBBP9 inh,LYPLA1 conf,others
COC(=O)C(=C/C=C/N1CCOCC1)C(=O)OC,i,15,i,i,i,i,i,
COc1ccc(NC(=O)CSc2nncc3ccccc23)cc1,i,i,i,i,i,i,nt,
Cc1cc(N)ccc1N1CCCC1,29,22,28,33,i,i,i,LYPLA2 confirm=i
O=C(CCCc1ccccc1)N1CCN(c2ccc([N+](=O)[O-])cc2)CC1,39,33,i,i,i,i,41,LYPLA2 confirm=54
Cc1cc(C)n(CCNC(=O)c2cc(COc3ccc4ncccc4c3)on2)n1,i,i,i,i,i,i,nt,
O=C1NC(=S)S/C1=C\c1coc2ccccc2c1=O,i,17,i,i,i,i,i,
O=C(COc1ccc(Br)cc1)N1CCN(c2ccc([N+](=O)[O-])c(N3CCCCC3)c2)CC1,i,66,i,i,i,i,76,
COc1ccc(C)cc1NC(=O)C/C(C)=N/NC(=O)Cc1cccc2ccccc12,i,i,i,i,i,nt,nt,
COc1ccc(OC[C@@H](O)CNC(=O)c2cccc3c2C(=O)c2ccc(Cl)cc2S3(=O)=O)cc1,i,i,i,i,nt,nt,nt,
O=C(CSc1ccc(-c2cccs2)nn1)c1cccs1,i,i,i,i,i,i,nt,
CC#CC(=O)N1CCC(n2nccc2NC(=O)c2ccc3c(c2)OCO3)CC1,31,26,i,i,i,nt,37,LYPLA2 confirm=30
CSC(=NC#N)N1CCN(c2ccc(Cl)cc2)CC1,i,17,i,i,i,i,19,
Cc1ccc(CNC(=O)C2CCN(S(=O)(=O)c3ccc4c(c3)CC(C)N4C(=O)C3CCC3)CC2)o1 (configuration not stated),i,16,i,i,i,nt,19,
O=C(c1ccc(-c2ccccc2)cc1)N1CCN(c2ccccc2)CC1,i,i,i,i,i,nt,nt,
COc1ccc2nc(NC(=O)c3sc4nc(C)cc(C)c4c3N)sc2c1,i,15,i,i,i,i,18,
Cc1ccc(OCC(=O)N2CCN(C(=O)CCC3CCCC3)CC2)cc1,27,61,i,i,i,i,66,LYPLA2 confirm=i
O=C(O)c1cccc(N/N=C/c2cc(Br)cc(Br)c2O)c1,i,24,i,58,i,i,20,
O=C1CC2(CCN(C(=O)COc3ccc(Cl)cc3)CC2)Oc2ccccc21,i,16,i,i,i,nt,21,
Cc1cc(C(=O)O)ccc1-n1c(C)cc(C=C2C(=O)c3ccccc3C2=O)c1C,i,i,i,i,i,i,nt,
COc1ccc(/C=N/NC(=O)C(=O)/C=C2\NC3(CCCC3)Cc3ccccc32)cc1,i,i,i,i,i,i,nt,
CCOC(=O)C1C(c2ccc(C(=O)O)cc2)NC(=O)NC1(O)C(F)(F)F (configuration not stated),i,i,i,i,i,nt,nt,
O=[N+]([O-])c1ccc(N/N=C/c2c[nH]c3ccccc23)cc1,i,i,i,i,i,i,nt,
CCCN(CCC)C(=O)c1oc2ccccc2c1NC(=O)Cc1cccc(OC)c1,i,i,i,i,i,nt,nt,
Cc1ccc(OCC(=O)N2CCN(c3ccc([N+](=O)[O-])c(N4CCOCC4)c3)CC2)cc1,i,41,i,i,i,i,49,
O=C(CC1N=C(Cc2ccccc2)NNC1=O)N/N=C/c1ccc([N+](=O)[O-])cc1 (configuration not stated),i,26,i,i,i,i,23,
SMILES,LYPLA2 inh,LYPLA1 counter,PAD4 FP inh,PME-1 primary,Fam108B counter,RBBP9 inh,LYPLA1 conf,others
Cc1csc(=O)n1CCC(=O)OCC(=O)Nc1cccc(C#N)c1,i,i,i,i,i,nt,nt,
O=C1CCN(C(=O)/C=C/c2ccccc2)c2ccccc21,i,15,i,i,i,i,23,
CCC(=O)N1CCN(c2ccc(NC(=S)NC(=O)c3cccc([N+](=O)[O-])c3)cc2)CC1,58,39,i,i,i,i,33,LYPLA2 confirm=55
Cc1ccc(S(=O)(=O)N2CCN(CC(=O)N/N=C/C=C/c3ccccc3)CC2)cc1,i,i,i,i,i,i,nt,
Cc1ccc(CC(=O)N2CCN(c3cccc(C(F)(F)F)c3)CC2)cc1,i,i,i,i,i,i,nt,
Cc1ncc([N+](=O)[O-])n1CC(=O)Nc1ccc(OC(F)(F)Cl)cc1,i,i,i,i,i,nt,nt,
COC(=O)/C(C#N)=C\c1c(OC)[nH]c2ccccc12,i,20,i,i,i,i,i,
COc1[nH]c(/N=C/c2ccccc2)c(C#N)c1C#N,i,17,i,i,i,i,17,
CCN(CC(=O)Nc1ccc(NC(C)=O)cc1)C(=O)c1cccnc1Sc1ccc(C)c(C)c1,i,i,i,i,i,nt,nt,
CC1=C(C(=O)OCc2ccccc2)C(c2ccccc2OS(=O)(=O)c2ccc([N+](=O)[O-])cc2)NC(=O)N1CCCC(=O)O (configuration not stated),i,i,i,i,i,nt,nt,
COc1cc(NC(=O)Cn2ncc3c2-c2ccccc2OC3)cc(OC)c1OC,i,20,i,i,i,i,i,
O=C(Nc1nnc(CCN2CCCCC2)s1)c1ccccc1Cl,i,i,i,i,i,i,nt,
CC(C)CCNC(=O)NC(=O)COC(=O)/C=C/c1cccc([N+](=O)[O-])c1,30,25,i,i,i,i,31,LYPLA2 confirm=32
CN(C)C=Nc1c(Br)cc(Br)c2nonc12,i,14,i,i,i,i,i,
COc1ccc2c(c1)CCc1c(C(=O)N3CCCc4ccccc43)noc1-2,i,34,i,i,i,i,35,
CCC(=O)NC1OC(CO)C(O)C(O)C1O (configuration not stated),i,i,i,i,i,i,nt,
CCNS(=O)(=O)c1ccc(CCC(=O)N2CCc3ccccc3C2)cc1,i,i,i,i,i,nt,nt,
COc1cc2nc(Nc3ccc(C)c(C)c3)nc(N)c2cc1OC,i,i,i,i,i,nt,nt,
Cc1ccc2nc(-c3sc4nc(C)cc(C)c4c3N)[nH]c2c1,i,15,i,30,i,i,i,
Cc1cc(C)c2c(N)c(C(=O)Nc3ncc(C)s3)sc2n1,i,28,i,i,i,i,21,
C#CCN1c2ccccc2Sc2cccnc21,i,17,i,29,i,nt,i,
Nc1cc(=O)[nH]c(SCC(=O)Nc2ccc(Cl)c(Cl)c2)n1,i,15,i,i,i,i,21,
Cc1ccc(Sc2ccc([N+](=O)[O-])cc2[N+](=O)[O-])nc1,i,i,i,i,i,i,nt,
CCOCCn1c(=NC(=O)c2ccc(S(=O)(=O)N3CCOCC3)cc2)sc2cc(S(N)(=O)=O)ccc21,i,15,i,i,i,nt,15,
